From ChEMBL document CHEMBL1806372, “Cytotoxic ring A-modified steroid analogues derived from Grundmann's ketone” (Eur J Med Chem, 2011)
Active and inactive are the calls of the source. The calls are words filed in the database; no cut-off is given here.

Tests used:
Escherichia coli = assay: Antibacterial activity against Escherichia coli assessed as zone of inhibition at 5 uL and 32 degC after 36 hrs by disk diffusion method; format: functional
Outline: (§1)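 Disc diffusion on AC agar, each strain spread evenly over the medium; test compounds given as 1% (w/v) DMSO solutions. Plates covered and incubated 36 h at 32 °C, then the diameter of the zone of inhibited growth measured in mm. Tetracycline served as antibacterial reference.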

[1] = (§2) Antibacterial activity against Pseudomonas antimicrobica assessed as zone of inhibition at 5 uL and 32 degC after 36 hrs by disk diffusion method; format: functional, Burkholderia gladioli; outline: as §1
Aspergillus niger = assay: Antifungal activity against Aspergillus niger assessed as zone of inhibition at 5 uL and 28 degC after 36 hrs by disk diffusion method; format: functional
Outline: (§3)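 Agar disc diffusion with the test compound applied as a 1% (w/v) DMSO solution. Yeasts were grown on AC agar and Aspergillus niger on potato dextrose broth agar, each strain spread evenly. Plates were covered and kept 36 h at 28 °C, and the inhibition zone diameter was read in mm. Clotrimazole served as reference.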

[2] = Antifungal activity against Hyphopichia burtonii assessed as zone of inhibition at 5 uL and 28 degC after 36 hrs by disk diffusion method; format: functional; outline: as §3
HL-60 = assay: Cytotoxicity against human HL60 cells after 24 hrs by MTT assay; format: functional, cell-based; details: HL-60, 24 h
Outline: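 HL-60 cells kept in RPMI 1640 with 10% FBS, no antibiotics, 37 °C, humidified 5% CO2. Cells (9 × 10^5 cells/mL) exposed to compound in 96-well plates for 24 h at 37 °C. MTT in PBS (5 mg/mL) added for 2 h, then DMSO, shaken 1 h and read photometrically. IC50 determined; cisplatin reference.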

Nakaseomyces glabratus = assay: Antifungal activity against Candida glabrata assessed as zone of inhibition at 5 uL and 28 degC after 36 hrs by disk diffusion method; format: functional; outline: as §3
Staphylococcus equorum = assay: Antibacterial activity against Staphylococcus equorum assessed as zone of inhibition at 5 uL and 32 degC after 36 hrs at by disk diffusion method; format: functional; outline: as §1
Yarrowia lipolytica = assay: Antifungal activity against Yarrowia lipolytica assessed as zone of inhibition at 5 uL and 28 degC after 36 hrs by disk diffusion method; format: functional; outline: as §3
Streptococcus entericus = assay: Antibacterial activity against Streptococcus entericus assessed as zone of inhibition at 5 uL and 32 degC after 36 hrs by disk diffusion method; format: functional; outline: as §1
Burkholderia gladioli = assay: as §2; format: functional; outline: as §1

## CC(C)CCC[C@@H](C)[C@H]1CC[C@H]2C3=CC[C@@H]4C(=O)OC(=O)[C@@H]4[C@@H]3CC[C@]12C
Escherichia coli
  diameter of the inhibition zone (DIZ): 7 mm
[1]
  diameter of the inhibition zone (DIZ): 10 mm
Aspergillus niger
  diameter of the inhibition zone (DIZ): inactive
[2]
  inhibition zone (IZ): 10 mm
HL-60
  IC50: 30 µM
Nakaseomyces glabratus
  diameter of the inhibition zone (DIZ): 8 mm
Staphylococcus equorum
  diameter of the inhibition zone (DIZ): inactive
Yarrowia lipolytica
  diameter of the inhibition zone (DIZ): inactive
Streptococcus entericus
  diameter of the inhibition zone (DIZ): 12 mm

## CC(C)CCC[C@@H](C)[C@H]1CC[C@H]2C(C#CCCN3C(=O)C=CC3=O)=CCC[C@]12C
Escherichia coli
  diameter of the inhibition zone (DIZ): 15 mm
[1]
  diameter of the inhibition zone (DIZ): 13 mm
Aspergillus niger
  diameter of the inhibition zone (DIZ): inactive
[2]
  inhibition zone (IZ): 12 mm
HL-60
  IC50: 46 µM
Nakaseomyces glabratus
  diameter of the inhibition zone (DIZ): 10 mm
Staphylococcus equorum
  diameter of the inhibition zone (DIZ): 11 mm
Yarrowia lipolytica
  diameter of the inhibition zone (DIZ): inactive
Streptococcus entericus
  diameter of the inhibition zone (DIZ): 15 mm

## CC(C)=CCCC1=CCn2c(=O)ccc(=O)n2C1
Escherichia coli
  diameter of the inhibition zone (DIZ): inactive
Burkholderia gladioli
  diameter of the inhibition zone (DIZ): inactive
Aspergillus niger
  diameter of the inhibition zone (DIZ): inactive
[2]
  diameter of the inhibition zone (DIZ): inactive
HL-60
  IC50: 41 µM
Nakaseomyces glabratus
  diameter of the inhibition zone (DIZ): inactive
Staphylococcus equorum
  diameter of the inhibition zone (DIZ): inactive
Yarrowia lipolytica
  diameter of the inhibition zone (DIZ): inactive
Streptococcus entericus
  diameter of the inhibition zone (DIZ): inactive

## CCN1C(=O)[C@H]2[C@H](CC=C3[C@H]2CC[C@]2(C)[C@@H]([C@H](C)CCCC(C)C)CC[C@@H]32)C1=O
Escherichia coli
  diameter of the inhibition zone (DIZ): 7 mm
[1]
  diameter of the inhibition zone (DIZ): 7 mm
Aspergillus niger
  diameter of the inhibition zone (DIZ): inactive
[2]
  inhibition zone (IZ): 7 mm
HL-60
  IC50: 13 µM
Nakaseomyces glabratus
  diameter of the inhibition zone (DIZ): 8 mm
Staphylococcus equorum
  diameter of the inhibition zone (DIZ): 8 mm
Yarrowia lipolytica
  diameter of the inhibition zone (DIZ): inactive
Streptococcus entericus
  diameter of the inhibition zone (DIZ): 11 mm

## CC(C)CCC[C@@H](C)[C@H]1CC[C@H]2C(CCCCO)CCC[C@]12C (mixture of isomers)
HL-60
  IC50: 13 µM

## CN(C)[C@@H]1C(O)=C(C(N)=O)C(=O)[C@@]2(O)C(O)=C3C(=O)c4c(O)cccc4[C@@](C)(O)[C@H]3C[C@@H]12 [TETRACYCLINE]
Escherichia coli
  diameter of the inhibition zone (DIZ): 30 mm
[1]
  diameter of the inhibition zone (DIZ): 25 mm
Staphylococcus equorum
  diameter of the inhibition zone (DIZ): 30 mm
Streptococcus entericus
  diameter of the inhibition zone (DIZ): 22 mm

## CC(C)CCC[C@@H](C)[C@H]1CC[C@H]2C3=CC[C@@H]4C(=O)N(C)C(=O)[C@@H]4[C@@H]3CC[C@]12C
Escherichia coli
  diameter of the inhibition zone (DIZ): 10 mm
[1]
  diameter of the inhibition zone (DIZ): 7 mm
Aspergillus niger
  diameter of the inhibition zone (DIZ): inactive
[2]
  inhibition zone (IZ): 14 mm
HL-60
  IC50: 15 µM
Nakaseomyces glabratus
  diameter of the inhibition zone (DIZ): 10 mm
Staphylococcus equorum
  diameter of the inhibition zone (DIZ): inactive
Yarrowia lipolytica
  diameter of the inhibition zone (DIZ): inactive
Streptococcus entericus
  diameter of the inhibition zone (DIZ): 10 mm

## CC(C)CCC[C@@H](C)[C@H]1CC[C@H]2C(/C=C/CO)=CCC[C@]12C
Escherichia coli
  diameter of the inhibition zone (DIZ): 10 mm
[1]
  diameter of the inhibition zone (DIZ): 18 mm
Aspergillus niger
  diameter of the inhibition zone (DIZ): inactive
[2]
  inhibition zone (IZ): 22 mm
HL-60
  IC50: 32 µM
Nakaseomyces glabratus
  diameter of the inhibition zone (DIZ): 18 mm
Staphylococcus equorum
  diameter of the inhibition zone (DIZ): 12 mm
Yarrowia lipolytica
  diameter of the inhibition zone (DIZ): inactive
Streptococcus entericus
  diameter of the inhibition zone (DIZ): 14 mm

## CC(C)CCC[C@@H](C)[C@H]1CC[C@H]2C(CCCCN3C(=O)C=CC3=O)CCC[C@]12C (mixture of isomers)
Escherichia coli
  diameter of the inhibition zone (DIZ): 10 mm
[1]
  diameter of the inhibition zone (DIZ): 9 mm
Aspergillus niger
  diameter of the inhibition zone (DIZ): inactive
[2]
  inhibition zone (IZ): 9 mm
HL-60
  IC50: 14 µM
Nakaseomyces glabratus
  diameter of the inhibition zone (DIZ): 8 mm
Staphylococcus equorum
  diameter of the inhibition zone (DIZ): 11 mm
Yarrowia lipolytica
  diameter of the inhibition zone (DIZ): inactive
Streptococcus entericus
  diameter of the inhibition zone (DIZ): 12 mm

## C=CC1=CCC[C@]2(C)[C@@H]([C@H](C)CCCC(C)C)CC[C@@H]12
Escherichia coli
  diameter of the inhibition zone (DIZ): inactive
Burkholderia gladioli
  diameter of the inhibition zone (DIZ): inactive
Aspergillus niger
  diameter of the inhibition zone (DIZ): inactive
[2]
  diameter of the inhibition zone (DIZ): inactive
HL-60
  IC50: > 100 µM
Nakaseomyces glabratus
  diameter of the inhibition zone (DIZ): inactive
Staphylococcus equorum
  diameter of the inhibition zone (DIZ): 10 mm
Yarrowia lipolytica
  diameter of the inhibition zone (DIZ): inactive
Streptococcus entericus
  diameter of the inhibition zone (DIZ): 9 mm

## CC(C)CCC[C@@H](C)[C@H]1CC[C@H]2C3=CCn4c(=O)c5ccccc5c(=O)n4[C@@H]3CC[C@]12C
Escherichia coli
  diameter of the inhibition zone (DIZ): inactive
[1]
  diameter of the inhibition zone (DIZ): 7 mm
Aspergillus niger
  diameter of the inhibition zone (DIZ): inactive
[2]
  inhibition zone (IZ): 7 mm
HL-60
  IC50: 17 µM
Nakaseomyces glabratus
  diameter of the inhibition zone (DIZ): 10 mm
Staphylococcus equorum
  diameter of the inhibition zone (DIZ): inactive
Yarrowia lipolytica
  diameter of the inhibition zone (DIZ): inactive
Streptococcus entericus
  diameter of the inhibition zone (DIZ): inactive

## CCCN1C(=O)[C@H]2[C@H](CC=C3[C@H]2CC[C@]2(C)[C@@H]([C@H](C)CCCC(C)C)CC[C@@H]32)C1=O
Escherichia coli
  diameter of the inhibition zone (DIZ): 7 mm
[1]
  diameter of the inhibition zone (DIZ): 7 mm
Aspergillus niger
  diameter of the inhibition zone (DIZ): inactive
[2]
  inhibition zone (IZ): 14 mm
HL-60
  IC50: 7 µM
Nakaseomyces glabratus
  diameter of the inhibition zone (DIZ): 6 mm
Staphylococcus equorum
  diameter of the inhibition zone (DIZ): inactive
Yarrowia lipolytica
  diameter of the inhibition zone (DIZ): 10 mm
Streptococcus entericus
  diameter of the inhibition zone (DIZ): 7 mm

## CC(C)CCC[C@@H](C)[C@H]1CC[C@H]2C3=CC[C@@H]4C(=O)NC(=O)[C@@H]4[C@@H]3CC[C@]12C
Escherichia coli
  diameter of the inhibition zone (DIZ): 24 mm
[1]
  diameter of the inhibition zone (DIZ): 11 mm
Aspergillus niger
  diameter of the inhibition zone (DIZ): inactive
[2]
  diameter of the inhibition zone (DIZ): inactive
HL-60
  IC50: 16 µM
Nakaseomyces glabratus
  diameter of the inhibition zone (DIZ): 15 mm
Staphylococcus equorum
  diameter of the inhibition zone (DIZ): 14 mm
Yarrowia lipolytica
  diameter of the inhibition zone (DIZ): inactive
Streptococcus entericus
  diameter of the inhibition zone (DIZ): 15 mm

## Clc1ccccc1C(c1ccccc1)(c1ccccc1)n1ccnc1 [CLOTRIMAZOLE]
Aspergillus niger
  diameter of the inhibition zone (DIZ): 13 mm
[2]
  inhibition zone (IZ): 20 mm
Nakaseomyces glabratus
  diameter of the inhibition zone (DIZ): 18 mm
Yarrowia lipolytica
  diameter of the inhibition zone (DIZ): 18 mm

## CC(C)CCC[C@@H](C)[C@H]1CC[C@H]2C3=CCn4c(=O)n(C)c(=O)n4[C@@H]3CC[C@]12C
Escherichia coli
  diameter of the inhibition zone (DIZ): inactive
Burkholderia gladioli
  diameter of the inhibition zone (DIZ): inactive
Aspergillus niger
  diameter of the inhibition zone (DIZ): inactive
[2]
  diameter of the inhibition zone (DIZ): inactive
HL-60
  IC50: 13 µM
Nakaseomyces glabratus
  diameter of the inhibition zone (DIZ): inactive
Staphylococcus equorum
  diameter of the inhibition zone (DIZ): 10 mm
Yarrowia lipolytica
  diameter of the inhibition zone (DIZ): inactive
Streptococcus entericus
  diameter of the inhibition zone (DIZ): inactive

## CC(C)CCC[C@@H](C)[C@H]1CC[C@H]2C(C#CCCO)=CCC[C@]12C
Escherichia coli
  diameter of the inhibition zone (DIZ): 10 mm
[1]
  diameter of the inhibition zone (DIZ): 11 mm
Aspergillus niger
  diameter of the inhibition zone (DIZ): inactive
[2]
  inhibition zone (IZ): 11 mm
HL-60
  IC50: 38 µM
Nakaseomyces glabratus
  diameter of the inhibition zone (DIZ): 10 mm
Staphylococcus equorum
  diameter of the inhibition zone (DIZ): 6 mm
Yarrowia lipolytica
  diameter of the inhibition zone (DIZ): inactive
Streptococcus entericus
  diameter of the inhibition zone (DIZ): 14 mm

## CC(C)CCC[C@@H](C)[C@H]1CC[C@H]2C(/C=C/CN3C(=O)C=CC3=O)=CCC[C@]12C
Escherichia coli
  diameter of the inhibition zone (DIZ): 9 mm
[1]
  diameter of the inhibition zone (DIZ): 10 mm
Aspergillus niger
  diameter of the inhibition zone (DIZ): inactive
[2]
  inhibition zone (IZ): 8 mm
HL-60
  IC50: 32 µM
Nakaseomyces glabratus
  diameter of the inhibition zone (DIZ): 7 mm
Staphylococcus equorum
  diameter of the inhibition zone (DIZ): 11 mm
Yarrowia lipolytica
  diameter of the inhibition zone (DIZ): inactive
Streptococcus entericus
  diameter of the inhibition zone (DIZ): 15 mm
